Calls of active or inactive are those of the source. The calls are words filed in the database; no cut-off is given here.
Experiments:
[1] = target: Dual specificity mitogen-activated protein kinase kinase; MEK1/2 (Homo sapiens) (UniProt P36507+Q02750); assay: Inhibition of MEK1/2 in human NCI-H1975 cells assessed as blocking of MEK1/2 pulldown at 1 uM in presence of TL13-68 incubated for 2 hrs by Western blot analysis; assay type: cell-based
Method in brief: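 H1975 or HCC827 cells treated with 1 μM compound or DMSO for 2 h, rinsed twice in cold PBS, and lysed in M-PER with protease/phosphatase inhibitors. Lysate rocked overnight at 4 °C with 1 μM TL13-68, then streptavidin pulldown with five cold washes. Bound kinases detected by Western blot. Two independent experiments.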

[2] = test system: Tyrosine-protein kinase ABL1 (Homo sapiens), P00519 [Q252H]; assay: Binding affinity to human phosphorylated ABL1 Q252H mutant expressed in mammalian expression system assessed as residual binding level at 1 uM by Kinomescan method relative to control
Method in brief: (§1)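 Active-site-directed KinomeScan competition binding panel covering 468 kinases, compound tested at 1 μM. Each readout is the kinase signal remaining with compound, expressed as a percentage of the DMSO control. […]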

[3] = test system: ALK tyrosine kinase receptor (Homo sapiens), Q9UM73 [L1196M]; assay: Binding affinity to wild-type human partial length ALK L1196M mutant (I1088 to E1409 residues) expressed in mammalian expression system assessed as residual binding level at 1 uM by Kinomescan method relative to control
[4] = target: 5'-AMP-activated protein kinase catalytic subunit alpha-2 (Homo sapiens) (UniProt P54646); assay: Binding affinity to wild-type human partial length AMPK alpha2 (M1 to E306 residues) expressed in bacterial expression system assessed as residual binding level at 1 uM by Kinomescan method relative to control
[5] = target: Bone morphogenetic protein receptor type-1A (Homo sapiens) (UniProt P36894); assay: Binding affinity to wild-type human partial length BMPR1A (Q214 to I532 residues) expressed in bacterial expression system assessed as residual binding level at 1 uM by Kinomescan method relative to control
[6] = target: Serine/threonine-protein kinase Chk2 (Homo sapiens) (UniProt O96017); assay: Binding affinity to wild-type human partial length CHEK2 (S253 to E574 residues) expressed in bacterial expression system assessed as residual binding level at 1 uM by Kinomescan method relative to control
Method in brief: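 KinomeScan, an active site-directed competition binding panel of 468 kinases. The test compound was at 1 μM. The readout is remaining kinase binding as a percentage of the DMSO control. Scores above 35% were treated as weak binding and not listed.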

[7] = target: Dual specificity protein kinase CLK2 (Homo sapiens) (UniProt P49760); assay: Binding affinity to wild-type human partial length CLK2 (D144 to R498 residues) expressed in bacterial expression system assessed as residual binding level at 1 uM by Kinomescan method relative to control
[8] = target: Casein kinase I isoform alpha-like (Homo sapiens) (UniProt Q8N752); assay: Binding affinity to wild-type human full length CSNK1A1L (M1 to N337 residues) expressed in bacterial expression system assessed as residual binding level at 1 uM by Kinomescan method relative to control; method in brief: as §1
[9] = target: Casein kinase I isoform gamma-2 (Homo sapiens) (UniProt P78368); assay: Binding affinity to wild-type human full length CSNK1G2 (M1 to K415 residues) expressed in bacterial expression system assessed as residual binding level at 1 uM by Kinomescan method relative to control; method in brief: as §1
[10] = target: Serine/threonine-protein kinase 17A (Homo sapiens) (UniProt Q9UEE5); assay: Binding affinity to wild-type human partial length DRAK1 (R32 to E363 residues) expressed in bacterial expression system assessed as residual binding level at 1 uM by Kinomescan method relative to control
[11] = test system: Fibroblast growth factor receptor 3 (Homo sapiens), P22607 [G697C]; assay: Binding affinity to human partial length FGFR3 G697C mutant (R442 to S771 residues) expressed in bacterial expression system assessed as residual binding level at 1 uM by Kinomescan method relative to control
Method in brief: (§2)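 KinomeScan active site-directed competition binding panel (468 kinases), compound tested at 1 μM. Result expressed as remaining kinase signal versus DMSO control (percent of control).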

[12] = test system: Receptor-type tyrosine-protein kinase FLT3 (Homo sapiens), P36888 [D835Y]; assay: Binding affinity to human partial length FLT3 D835Y mutant (Q580 to Y969 residues) expressed in bacterial expression system assessed as residual binding level at 1 uM by Kinomescan method relative to control; method in brief: as §2
[13] = target: Mitogen-activated protein kinase kinase kinase kinase 1 (Homo sapiens) (UniProt Q92918); assay: Binding affinity to wild-type human full length HPK1 (M1 to R799 residues) expressed in bacterial expression system assessed as residual binding level at 1 uM by Kinomescan method relative to control; method in brief: as §1
[14] = test system: Mast/stem cell growth factor receptor Kit (Homo sapiens), P10721 [V559D]; assay: Binding affinity to human partial length KIT V559D mutant (Y545 to D952 residues) expressed in bacterial expression system assessed as residual binding level at 1 uM by Kinomescan method relative to control; method in brief: as §2
[15] = test system: Mast/stem cell growth factor receptor Kit (Homo sapiens), P10721 [UNDEFINED MUTATION]; assay: Binding affinity to human partial length KIT V559D/V654 double mutant (Y545 to D952 residues) expressed in bacterial expression system assessed as residual binding level at 1 uM by Kinomescan method relative to control; method in brief: as §2
[16] = target: Dual specificity mitogen-activated protein kinase kinase 4 (Homo sapiens) (UniProt P45985); assay: Binding affinity to wild-type human partial length MEK4 (S84 to D399 residues) expressed in mammalian expression system assessed as residual binding level at 1 uM by Kinomescan method relative to control
[17] = target: Membrane-associated tyrosine- and threonine-specific cdc2-inhibitory kinase (Homo sapiens) (UniProt Q99640); assay: Binding affinity to wild-type human partial length PKMYT1 (A88 to G366 residues) expressed in bacterial expression system assessed as residual binding level at 1 uM by Kinomescan method relative to control
[18] = target: Serine/threonine-protein kinase RIO2 (Homo sapiens) (UniProt Q9BVS4); assay: Binding affinity to wild-type human partial length RIOK2 (M1 to D313 residues) expressed in mammalian expression system assessed as residual binding level at 1 uM by Kinomescan method relative to control
[19] = target: SNF-related serine/threonine-protein kinase (Homo sapiens) (UniProt Q9NRH2); assay: Binding affinity to wild-type human partial length SNRK (M1 to E339 residues) expressed in mammalian expression system assessed as residual binding level at 1 uM by Kinomescan method relative to control
[20] = target: Mitogen-activated protein kinase kinase kinase 20 (Homo sapiens) (UniProt Q9NYL2); assay: Binding affinity to wild-type human partial length ZAK (M1 to L331 residues) expressed in bacterial expression system assessed as residual binding level at 1 uM by Kinomescan method relative to control
Method in brief: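 Active site-directed competition binding panel (KinomeScan, 468 kinases). Test compound at 1 μM. Read-out is kinase binding remaining versus DMSO control, expressed as percent of control. Scores above 35% are treated as weak binding.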

Mast/stem cell growth factor receptor Kit (Homo sapiens), P10721 [V559D], sequence (P10721 whole entry V559D, the tested form may be a part): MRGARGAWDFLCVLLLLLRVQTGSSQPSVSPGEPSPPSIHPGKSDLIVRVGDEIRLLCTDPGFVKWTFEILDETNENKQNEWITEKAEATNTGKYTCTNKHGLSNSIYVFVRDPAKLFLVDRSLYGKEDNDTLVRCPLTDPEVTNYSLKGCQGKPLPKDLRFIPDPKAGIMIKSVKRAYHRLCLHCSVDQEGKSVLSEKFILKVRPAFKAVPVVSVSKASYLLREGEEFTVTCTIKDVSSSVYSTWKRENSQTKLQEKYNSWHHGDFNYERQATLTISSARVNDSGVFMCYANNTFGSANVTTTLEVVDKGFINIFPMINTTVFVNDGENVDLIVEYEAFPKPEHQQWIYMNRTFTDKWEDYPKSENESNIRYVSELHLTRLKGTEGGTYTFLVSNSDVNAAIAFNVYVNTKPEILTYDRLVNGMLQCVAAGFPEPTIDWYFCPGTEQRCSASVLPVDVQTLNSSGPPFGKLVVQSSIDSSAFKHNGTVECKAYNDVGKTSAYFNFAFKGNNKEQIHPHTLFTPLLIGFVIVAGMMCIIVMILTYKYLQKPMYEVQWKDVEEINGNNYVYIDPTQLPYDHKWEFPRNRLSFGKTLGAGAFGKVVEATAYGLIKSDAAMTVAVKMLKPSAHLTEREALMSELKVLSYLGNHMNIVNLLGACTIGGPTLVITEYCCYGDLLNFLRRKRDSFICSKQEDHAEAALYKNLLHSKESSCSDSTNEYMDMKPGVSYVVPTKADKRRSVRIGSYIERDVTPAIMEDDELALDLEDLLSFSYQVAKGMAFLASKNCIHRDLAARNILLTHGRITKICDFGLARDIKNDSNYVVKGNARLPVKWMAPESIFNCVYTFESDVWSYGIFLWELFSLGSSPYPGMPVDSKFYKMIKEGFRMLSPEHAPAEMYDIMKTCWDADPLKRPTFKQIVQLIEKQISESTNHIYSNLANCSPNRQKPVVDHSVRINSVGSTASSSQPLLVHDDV
Bone morphogenetic protein receptor type-1A (Homo sapiens), sequence (P36894 whole entry, the tested form may be a part): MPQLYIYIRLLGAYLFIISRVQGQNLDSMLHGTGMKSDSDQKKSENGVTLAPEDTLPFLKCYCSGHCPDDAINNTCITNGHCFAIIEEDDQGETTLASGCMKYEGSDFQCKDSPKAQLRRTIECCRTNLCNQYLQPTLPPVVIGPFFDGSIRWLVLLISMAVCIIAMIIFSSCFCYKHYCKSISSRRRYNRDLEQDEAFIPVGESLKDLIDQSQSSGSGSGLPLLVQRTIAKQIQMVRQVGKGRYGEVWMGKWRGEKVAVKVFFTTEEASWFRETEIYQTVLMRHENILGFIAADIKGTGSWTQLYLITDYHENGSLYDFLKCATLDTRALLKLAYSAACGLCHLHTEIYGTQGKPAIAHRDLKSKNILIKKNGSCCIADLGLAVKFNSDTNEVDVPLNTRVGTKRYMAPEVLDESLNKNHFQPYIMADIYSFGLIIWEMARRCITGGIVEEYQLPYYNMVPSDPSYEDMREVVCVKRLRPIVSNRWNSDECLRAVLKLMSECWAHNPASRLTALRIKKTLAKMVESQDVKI
Serine/threonine-protein kinase RIO2 (Homo sapiens), sequence (Q9BVS4 whole entry, looked up, the tested form may be a part): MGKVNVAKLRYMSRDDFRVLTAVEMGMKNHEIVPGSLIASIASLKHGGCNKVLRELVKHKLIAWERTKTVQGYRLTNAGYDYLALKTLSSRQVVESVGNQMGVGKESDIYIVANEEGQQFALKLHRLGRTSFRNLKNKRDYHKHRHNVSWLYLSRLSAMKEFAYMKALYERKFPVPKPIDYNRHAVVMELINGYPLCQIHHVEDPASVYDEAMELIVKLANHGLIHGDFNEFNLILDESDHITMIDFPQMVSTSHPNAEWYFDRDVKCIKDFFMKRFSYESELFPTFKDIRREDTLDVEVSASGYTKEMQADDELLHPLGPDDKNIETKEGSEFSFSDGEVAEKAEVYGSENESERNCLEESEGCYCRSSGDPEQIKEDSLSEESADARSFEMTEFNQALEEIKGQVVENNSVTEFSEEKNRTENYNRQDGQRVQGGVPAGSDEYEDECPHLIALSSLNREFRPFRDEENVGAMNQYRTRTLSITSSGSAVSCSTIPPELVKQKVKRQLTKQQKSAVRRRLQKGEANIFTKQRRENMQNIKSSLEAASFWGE
Mast/stem cell growth factor receptor Kit (Homo sapiens), P10721 [UNDEFINED MUTATION], sequence (P10721 whole entry, looked up, stated change not applied, the tested form may be a part): as the sequence (P10721 whole entry V559D, the tested form may be a part) above, with D559V counted along it
Mitogen-activated protein kinase kinase kinase 20 (Homo sapiens), sequence (Q9NYL2 2-800 limits assumed): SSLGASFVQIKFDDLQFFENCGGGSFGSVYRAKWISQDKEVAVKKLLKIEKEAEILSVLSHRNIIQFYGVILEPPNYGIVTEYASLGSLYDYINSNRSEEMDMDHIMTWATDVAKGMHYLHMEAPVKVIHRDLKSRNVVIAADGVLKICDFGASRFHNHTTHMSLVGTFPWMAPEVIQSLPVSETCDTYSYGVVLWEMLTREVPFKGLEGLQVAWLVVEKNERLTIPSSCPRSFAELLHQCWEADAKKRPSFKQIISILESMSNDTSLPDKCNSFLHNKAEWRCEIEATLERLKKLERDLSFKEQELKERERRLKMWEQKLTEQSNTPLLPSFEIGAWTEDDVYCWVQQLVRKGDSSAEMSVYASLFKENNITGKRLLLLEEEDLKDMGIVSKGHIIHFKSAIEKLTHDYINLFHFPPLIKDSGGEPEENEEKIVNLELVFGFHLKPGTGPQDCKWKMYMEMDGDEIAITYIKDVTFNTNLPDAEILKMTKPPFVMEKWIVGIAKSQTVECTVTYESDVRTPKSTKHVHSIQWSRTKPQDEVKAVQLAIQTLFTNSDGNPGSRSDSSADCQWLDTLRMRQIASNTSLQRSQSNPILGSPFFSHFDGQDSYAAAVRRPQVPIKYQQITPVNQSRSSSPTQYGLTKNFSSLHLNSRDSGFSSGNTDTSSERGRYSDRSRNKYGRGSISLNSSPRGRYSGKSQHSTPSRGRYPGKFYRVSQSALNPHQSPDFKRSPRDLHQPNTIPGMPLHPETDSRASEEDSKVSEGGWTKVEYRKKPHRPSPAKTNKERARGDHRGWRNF
Dual specificity mitogen-activated protein kinase kinase 4 (Homo sapiens), sequence (P45985 whole entry, the tested form may be a part): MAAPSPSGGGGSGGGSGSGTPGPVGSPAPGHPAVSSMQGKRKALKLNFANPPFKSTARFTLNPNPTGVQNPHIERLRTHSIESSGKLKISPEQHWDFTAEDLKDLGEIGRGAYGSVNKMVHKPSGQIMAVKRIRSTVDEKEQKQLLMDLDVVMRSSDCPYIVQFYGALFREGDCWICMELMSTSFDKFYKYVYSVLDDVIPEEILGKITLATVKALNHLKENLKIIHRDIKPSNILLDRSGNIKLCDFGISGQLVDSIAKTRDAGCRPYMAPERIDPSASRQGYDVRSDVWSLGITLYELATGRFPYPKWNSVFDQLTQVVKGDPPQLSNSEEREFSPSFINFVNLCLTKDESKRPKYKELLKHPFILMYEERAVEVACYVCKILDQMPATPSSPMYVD
Casein kinase I isoform gamma-2 (Homo sapiens), sequence (P78368 whole entry, looked up, the tested form may be a part, canonical isoform): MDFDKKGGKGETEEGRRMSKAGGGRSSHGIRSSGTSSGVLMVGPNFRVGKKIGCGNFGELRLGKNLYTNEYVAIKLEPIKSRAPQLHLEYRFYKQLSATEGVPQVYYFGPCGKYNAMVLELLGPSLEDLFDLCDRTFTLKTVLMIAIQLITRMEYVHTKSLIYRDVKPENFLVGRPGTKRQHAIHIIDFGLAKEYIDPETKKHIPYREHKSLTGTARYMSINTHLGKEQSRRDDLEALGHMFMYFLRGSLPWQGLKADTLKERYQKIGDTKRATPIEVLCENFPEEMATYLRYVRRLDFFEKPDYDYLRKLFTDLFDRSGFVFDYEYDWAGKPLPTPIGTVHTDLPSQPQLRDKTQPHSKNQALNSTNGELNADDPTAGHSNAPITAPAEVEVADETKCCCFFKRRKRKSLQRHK
Casein kinase I isoform alpha-like (Homo sapiens), sequence (Q8N752 whole entry, the tested form may be a part, canonical isoform): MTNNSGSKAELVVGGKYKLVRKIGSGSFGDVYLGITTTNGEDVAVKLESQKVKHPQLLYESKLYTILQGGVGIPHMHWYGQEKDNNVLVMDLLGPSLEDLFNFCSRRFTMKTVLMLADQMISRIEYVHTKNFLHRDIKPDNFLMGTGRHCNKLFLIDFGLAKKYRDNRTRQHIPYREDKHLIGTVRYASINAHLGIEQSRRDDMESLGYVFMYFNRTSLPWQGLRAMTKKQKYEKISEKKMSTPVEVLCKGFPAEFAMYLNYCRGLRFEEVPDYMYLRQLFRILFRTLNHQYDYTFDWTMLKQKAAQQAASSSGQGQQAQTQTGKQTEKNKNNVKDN

SMILES: C=CC(=O)Nc1ccccc1Nc1nc(Nc2ccc(N3CCN(C)CC3)cc2)ncc1C(=O)Nc1c(C)cccc1Cl
- inhibition [1]: inactive
- Activity [2]: 0.7%
- Activity [3]: 90%
- Activity [4]: 100%
- Activity [5]: 100%
- Activity [6]: 90%
- Activity [7]: 100%
- Activity [8]: 100%
- Activity [9]: 100%
- Activity [10]: 100%
- Activity [11]: 100%
- Activity [12]: 100%
- Activity [13]: 100%
- Activity [14]: 21%
- Activity [15]: 100%
- Activity [16]: 91%
- Activity [17]: 100%
- Activity [18]: 100%
- Activity [19]: 100%
- Activity [20]: 98%

— ChEMBL document CHEMBL4354843, “Structure-Based Design of a Potent and Selective Covalent Inhibitor for SRC Kinase That Targets a P-Loop Cysteine” (J Med Chem, 2020)
